Data on five compounds can be found in ChEMBL document CHEMBL1821654, “Synthesis and biological evaluation of analogues of M6G” (2011).

The structures appear in SMILES notation. The source made the active and inactive calls.

Experiment [1] has as its system Mus musculus. The experiment can be described thus: Analgesic activity in Swiss mouse assessed as maximum possible tail flick latency at 1.25 mg/kg, sc upto 120 mins. The experiment is classed as functional, organism-based. Also on record: dose 1.25 mg/kg. In outline:
(§1)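 Male Swiss mice, 12 per group, were given compound subcutaneously at doses between 1.25 and 30 mg/kg. Analgesia was measured by tail-flick with an 8 s cut-off to avoid tissue damage. Readings were taken several times from 20 to 120 min after dosing. Inhibition was expressed as percent maximum possible effect (%MPE) by the D'Amour–Smith method.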
Background: In hot-plate and tail-flick tests a longer latency is read as antinociception.

Experiment [2] deals with Mus musculus. The experiment can be described thus: Analgesic activity in Swiss mouse assessed as maximum possible tail flick latency at 1.25 mg/kg, sc. The experiment is classed as functional. To be noted: route subcutaneous. In outline:
as §1

Experiment [3] has as its system Mus musculus. The experiment can be described thus: Analgesic activity in Swiss mouse assessed as maximum possible tail flick latency at 10 mg/kg, po. The experiment is classed as functional. In outline: (§2)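 Compound was given […] to male Swiss mice, 12 per group. Analgesia was measured by tail-flick with an 8 s cut-off. Responsiveness was read several times from 20 to 120 min after dosing. Tail-flick inhibition was expressed as percent maximum possible effect (%MPE) by the D'Amour–Smith method.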

Experiment [4] concerns Mus musculus. The experiment can be described thus: Analgesic activity in po dosed Swiss mouse assessed as thermal-stimulus induced tail flick latency. Format: functional. The gist of the method:
as §2

The subject of experiment [5] is Mus musculus. The experiment can be described thus: Analgesic activity in sc dosed Swiss mouse assessed as assessed as thermal-stimulus induced tail flick latency after 60 mins. Format: functional. The settings on record: 1 h.
Experiment [6] has as its system Mus musculus. The experiment can be described thus: Analgesic activity in sc dosed Swiss mouse assessed as assessed as thermal-stimulus induced tail flick latency after 30 mins. To be noted: 0.5 h.

Consider `CN1CC[C@]23c4c5ccc(O)c4O[C@H]2[C@@H](O[C@@H]2O[C@H](c4nc6n(n4)CCC(O)N6)[C@@H](O)[C@H](O)[C@H]2O)C=C[C@H]3[C@H]1C5.O=C(O)C(F)(F)F` (stereo not given in full), for which the result in the experiment on Mus musculus [1] was Active. Moreover, the MPE with Mus musculus [2] worked out at 80%.

For the compound `CN1CC[C@]23c4c5ccc(O)c4O[C@H]2[C@@H](O[C@@H]2O[C@H](c4nnn[nH]4)[C@@H](O)[C@H](O)[C@H]2O)C=C[C@H]3[C@H]1C5.O=C(O)C(F)(F)F`, the MPE in the experiment on Mus musculus [3] is 78%; in the experiment on Mus musculus [2], 80%. Moreover, in the experiment with Mus musculus [1], the result was Active. Moreover, in the experiment with Mus musculus [4], the ED50 (usually the dose that gives a 50% effect, or the effect in half of the subjects) came to 2.5 mg/kg.

Take `CN1CC[C@]23c4c5ccc(O)c4O[C@H]2[C@@H](O[C@@H]2O[C@H](C(=O)O)[C@@H](O)[C@H](O)[C@H]2O)C=C[C@H]3[C@H]1C5` [MORPHINE GLUCURONIDE]: in the experiment on Mus musculus [5], the ED50 amounted to 2.7 mg/kg.

With `Cc1nnc([C@H]2O[C@@H](O[C@H]3C=C[C@H]4[C@H]5Cc6ccc(O)c7c6[C@@]4(CCN5C)[C@H]3O7)[C@H](O)[C@@H](O)[C@@H]2O)o1.O=C(O)C(F)(F)F`, the result with Mus musculus [1] was Active. Also, the MPE with Mus musculus [2] is reported as 80%.

For the compound `CN1CC[C@]23c4c5ccc(O)c4O[C@H]2[C@@H](O)C=C[C@H]3[C@H]1C5` [MORPHINE], the ED50 with Mus musculus [6] came out at 4.4 mg/kg.
